Data set [1] is described as follows: Cytotoxicity against Chinese hamster DNA-PK deficient V3 cells assessed as reduction in cell survival measured after 16 hrs by crystal violet staining based assay. In kind it is toxicity, Cricetulus griseus. The settings on record: v3, 16 h. A digest of the protocol: (§1)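 V3 (DNA-PKcs-deficient CHO) and V3-YAC (human DNA-PKcs YAC, kept on G-418 500 μg/mL) cells were grown in RPMI/10% FBS. Exponential cells were exposed to agent in 0.5% DMSO for 16 h, then trypsinized and reseeded at 100–100,000 per dish in drug-free medium. Colonies were stained with crystal violet after 10–14 days and counted. Survival is relative to 0.5% DMSO controls.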

The nature of data set [2]: Cytotoxicity against Chinese hamster DNA-PK proficient V3-YAC cells assessed as reduction in cell survival measured after 16 hrs by crystal violet staining based assay. In kind it is toxicity, Cricetulus griseus. The procedure, abridged:
as §1

The nature of data set [3]: Selectivity ratio of LD90 for cytotoxicity against Chinese hamster DNA-PK proficient V3-YAC cells to LD90 for cytotoxicity against Chinese hamster DNA-PK deficient V3 cells. The class given is toxicity, cell-based, Cricetulus griseus. A digest of the protocol: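 Clonogenic survival of V3 and V3-YAC Chinese hamster ovary cells, RPMI/10% FBS, V3-YAC kept under G-418 at 500 μg/mL. Colonies read 10–14 days later. LD90 is the dose or concentration killing 90%, and the LD90 ratio gives the fold change.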

In data set [4] the test system is SW-620. The data set is described as follows: Induction of DNA damage in human SW620 cells assessed as increase in formation of gamma-H2AX phosphorylation foci per cell at 1 umol/L preincubated for 1 hr followed by compound washout and measured after 30 mins by DAPI staining based immunofluorescence microscopic analysis. In kind it is functional. The settings on record: dose 1 µmol/L. The procedure, abridged: (§2)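 SW620 cells on coverslips at 50–70% confluence, preincubated 1 h ± 1 μmol/L agent, then 1 μmol/L etoposide for 1 h, washed three times, and kept ± agent for up to 24 h. Fixation in −20 °C methanol, then anti-γH2AX Ser139 antibody with FITC secondary and DAPI mounting. Foci counted in 30 nuclei from three areas per sample, in triplicate.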

Data set [5] concerns SW-620. Description: Induction of DNA damage in human SW620 cells assessed as loss of gamma-H2AX phosphorylation foci formation at 1 umol/L preincubated for 1 hr followed by compound washout and measured after 4 hrs by DAPI staining based immunofluorescence microscopic analysis relative to control. In kind it is functional. The settings on record: dose 1 µmol/L, at 1 µM. The procedure, abridged:
as §2

For data set [6], the system named is SW-620. The data set is described as follows: Induction of DNA damage in human SW620 cells assessed as loss of gamma-H2AX phosphorylation foci formation at 1 umol/L preincubated for 1 hr followed by compound washout and measured after 16 hrs by DAPI staining based immunofluorescence microscopic analysis relative to control. The settings on record: dose 1 µmol/L, at 1 µM. The class given is functional. A digest of the protocol: as §2

Data set [7] has as its system SW-620. The data set is described as follows: Cell cycle arrest in human SW620 cells assessed as increase in G2-M-phase cell population at 0.1 uM measured after 16 hrs by propidium iodide staining based flow cytometry relative to control. The class given is functional. A general note: Flow cytometry measures light scatter and fluorescence of single cells or particles in a stream.

In data set [8] the test system is SW-620. The data set is described as follows: Cell cycle arrest in human SW620 cells assessed as reduction in S-phase cell population at 0.1 uM measured after 16 hrs by propidium iodide staining based flow cytometry. The class given is functional.
Data set [9] can be described thus: Toxicity in human SW620 cell xenografted athymic nude CD1 mouse assessed as maximum body weight loss at 11.35 mg/kg, ip administered 5 times daily for 5 days relative to control. The class given is organism-based, SW-620. The settings on record: in vivo, 120 h, time 5 day. On the technique in general: A xenograft is tissue or cells of one species grown in another, often human tumour cells in immunodeficient mice.

The test system of data set [10] is SW-620. The data set is described as follows: Antitumor activity against human SW620 cells xenografted in athymic nude CD1 mouse assessed as tumor growth delay at 11.35 mg/kg, ip administered 5 times daily for 5 days. The settings on record: time 5 day. The class given is functional.
Data set [11] concerns the target T1, DNA-dependent protein kinase catalytic subunit (Homo sapiens, UniProt P78527). Description: Inhibition of DNA-PK in human HCT-116 cells assessed as potentiation of ionizing radiation-induced cytotoxicity relative to radiation alone. In kind it is cell-based.
For data set [12], the target named is T1, DNA-dependent protein kinase catalytic subunit. The data set is described as follows: Inhibition of DNA-PK in human HCT-116 cells assessed as potentiation of etoposide-induced cytotoxicity relative to etoposide alone. The class given is cell-based.
The nature of data set [13]: Inhibition of ATM in Chinese hamster DNA-PK proficient V3-YAC cells assessed as potentiation of ionizing radiation-induced cytotoxicity by measuring fold change in radiation LD90 at 10 umol/L preincubated for 1 hr followed by gamma-irradiation and measured after 16 hrs by crystal violet staining based assay relative to radiation alone. Also noted: species or system Cricetulus griseus. The settings on record: dose 10 µmol/L; time 17 hrs; condition cancer.

The nature of data set [14]: Inhibition of ATM in Chinese hamster DNA-PK proficient V3-YAC cells assessed as potentiation of etoposide-induced cytotoxicity by measuring fold change in etoposide LD90 at 10 umol/L measured after 16 hrs by crystal violet staining based assay relative to etoposide alone. Also noted: species or system Cricetulus griseus. The settings on record: dose 10 µmol/L, condition cancer.

Data set [15] can be described thus: Cytotoxicity against Chinese hamster DNA-PK deficient V3 cells assessed as increase in etoposide-induced cytotoxicity by measuring fold change in etoposide LD90 at 10 umol/L measured after 16 hrs by crystal violet staining based assay relative to etoposide alone. The settings on record: v3, 16 h, 10 µM, dose 10 µmol/L. The class given is toxicity, cell-based, Cricetulus griseus.

The subject of data set [16] is SW-620. The data set is described as follows: Cell cycle arrest in human SW620 cells assessed as increase in G2-M-phase cell population at 10 nM measured after 16 hrs by propidium iodide staining based flow cytometry relative to control. The class given is functional.
Data set [17] relates to SW-620. Description: Cell cycle arrest in human SW620 cells assessed as reduction in S-phase cell population at 10 nM measured after 16 hrs by propidium iodide staining based flow cytometry. The class given is functional.
Data set [18] concerns the target T1, DNA-dependent protein kinase catalytic subunit. Description: Inhibition of DNA-PK in human SW480 cells assessed potentiation of ionizing radiation-induced cytotoxicity by measuring ratio of cytotoxic agent required to kill 90% of the cells in the absence and presence of compound. The class given is cell-based.

Calls of active or inactive are those of the source. No cut-off for these calls is given here.

T1 sequence (P78527 whole entry): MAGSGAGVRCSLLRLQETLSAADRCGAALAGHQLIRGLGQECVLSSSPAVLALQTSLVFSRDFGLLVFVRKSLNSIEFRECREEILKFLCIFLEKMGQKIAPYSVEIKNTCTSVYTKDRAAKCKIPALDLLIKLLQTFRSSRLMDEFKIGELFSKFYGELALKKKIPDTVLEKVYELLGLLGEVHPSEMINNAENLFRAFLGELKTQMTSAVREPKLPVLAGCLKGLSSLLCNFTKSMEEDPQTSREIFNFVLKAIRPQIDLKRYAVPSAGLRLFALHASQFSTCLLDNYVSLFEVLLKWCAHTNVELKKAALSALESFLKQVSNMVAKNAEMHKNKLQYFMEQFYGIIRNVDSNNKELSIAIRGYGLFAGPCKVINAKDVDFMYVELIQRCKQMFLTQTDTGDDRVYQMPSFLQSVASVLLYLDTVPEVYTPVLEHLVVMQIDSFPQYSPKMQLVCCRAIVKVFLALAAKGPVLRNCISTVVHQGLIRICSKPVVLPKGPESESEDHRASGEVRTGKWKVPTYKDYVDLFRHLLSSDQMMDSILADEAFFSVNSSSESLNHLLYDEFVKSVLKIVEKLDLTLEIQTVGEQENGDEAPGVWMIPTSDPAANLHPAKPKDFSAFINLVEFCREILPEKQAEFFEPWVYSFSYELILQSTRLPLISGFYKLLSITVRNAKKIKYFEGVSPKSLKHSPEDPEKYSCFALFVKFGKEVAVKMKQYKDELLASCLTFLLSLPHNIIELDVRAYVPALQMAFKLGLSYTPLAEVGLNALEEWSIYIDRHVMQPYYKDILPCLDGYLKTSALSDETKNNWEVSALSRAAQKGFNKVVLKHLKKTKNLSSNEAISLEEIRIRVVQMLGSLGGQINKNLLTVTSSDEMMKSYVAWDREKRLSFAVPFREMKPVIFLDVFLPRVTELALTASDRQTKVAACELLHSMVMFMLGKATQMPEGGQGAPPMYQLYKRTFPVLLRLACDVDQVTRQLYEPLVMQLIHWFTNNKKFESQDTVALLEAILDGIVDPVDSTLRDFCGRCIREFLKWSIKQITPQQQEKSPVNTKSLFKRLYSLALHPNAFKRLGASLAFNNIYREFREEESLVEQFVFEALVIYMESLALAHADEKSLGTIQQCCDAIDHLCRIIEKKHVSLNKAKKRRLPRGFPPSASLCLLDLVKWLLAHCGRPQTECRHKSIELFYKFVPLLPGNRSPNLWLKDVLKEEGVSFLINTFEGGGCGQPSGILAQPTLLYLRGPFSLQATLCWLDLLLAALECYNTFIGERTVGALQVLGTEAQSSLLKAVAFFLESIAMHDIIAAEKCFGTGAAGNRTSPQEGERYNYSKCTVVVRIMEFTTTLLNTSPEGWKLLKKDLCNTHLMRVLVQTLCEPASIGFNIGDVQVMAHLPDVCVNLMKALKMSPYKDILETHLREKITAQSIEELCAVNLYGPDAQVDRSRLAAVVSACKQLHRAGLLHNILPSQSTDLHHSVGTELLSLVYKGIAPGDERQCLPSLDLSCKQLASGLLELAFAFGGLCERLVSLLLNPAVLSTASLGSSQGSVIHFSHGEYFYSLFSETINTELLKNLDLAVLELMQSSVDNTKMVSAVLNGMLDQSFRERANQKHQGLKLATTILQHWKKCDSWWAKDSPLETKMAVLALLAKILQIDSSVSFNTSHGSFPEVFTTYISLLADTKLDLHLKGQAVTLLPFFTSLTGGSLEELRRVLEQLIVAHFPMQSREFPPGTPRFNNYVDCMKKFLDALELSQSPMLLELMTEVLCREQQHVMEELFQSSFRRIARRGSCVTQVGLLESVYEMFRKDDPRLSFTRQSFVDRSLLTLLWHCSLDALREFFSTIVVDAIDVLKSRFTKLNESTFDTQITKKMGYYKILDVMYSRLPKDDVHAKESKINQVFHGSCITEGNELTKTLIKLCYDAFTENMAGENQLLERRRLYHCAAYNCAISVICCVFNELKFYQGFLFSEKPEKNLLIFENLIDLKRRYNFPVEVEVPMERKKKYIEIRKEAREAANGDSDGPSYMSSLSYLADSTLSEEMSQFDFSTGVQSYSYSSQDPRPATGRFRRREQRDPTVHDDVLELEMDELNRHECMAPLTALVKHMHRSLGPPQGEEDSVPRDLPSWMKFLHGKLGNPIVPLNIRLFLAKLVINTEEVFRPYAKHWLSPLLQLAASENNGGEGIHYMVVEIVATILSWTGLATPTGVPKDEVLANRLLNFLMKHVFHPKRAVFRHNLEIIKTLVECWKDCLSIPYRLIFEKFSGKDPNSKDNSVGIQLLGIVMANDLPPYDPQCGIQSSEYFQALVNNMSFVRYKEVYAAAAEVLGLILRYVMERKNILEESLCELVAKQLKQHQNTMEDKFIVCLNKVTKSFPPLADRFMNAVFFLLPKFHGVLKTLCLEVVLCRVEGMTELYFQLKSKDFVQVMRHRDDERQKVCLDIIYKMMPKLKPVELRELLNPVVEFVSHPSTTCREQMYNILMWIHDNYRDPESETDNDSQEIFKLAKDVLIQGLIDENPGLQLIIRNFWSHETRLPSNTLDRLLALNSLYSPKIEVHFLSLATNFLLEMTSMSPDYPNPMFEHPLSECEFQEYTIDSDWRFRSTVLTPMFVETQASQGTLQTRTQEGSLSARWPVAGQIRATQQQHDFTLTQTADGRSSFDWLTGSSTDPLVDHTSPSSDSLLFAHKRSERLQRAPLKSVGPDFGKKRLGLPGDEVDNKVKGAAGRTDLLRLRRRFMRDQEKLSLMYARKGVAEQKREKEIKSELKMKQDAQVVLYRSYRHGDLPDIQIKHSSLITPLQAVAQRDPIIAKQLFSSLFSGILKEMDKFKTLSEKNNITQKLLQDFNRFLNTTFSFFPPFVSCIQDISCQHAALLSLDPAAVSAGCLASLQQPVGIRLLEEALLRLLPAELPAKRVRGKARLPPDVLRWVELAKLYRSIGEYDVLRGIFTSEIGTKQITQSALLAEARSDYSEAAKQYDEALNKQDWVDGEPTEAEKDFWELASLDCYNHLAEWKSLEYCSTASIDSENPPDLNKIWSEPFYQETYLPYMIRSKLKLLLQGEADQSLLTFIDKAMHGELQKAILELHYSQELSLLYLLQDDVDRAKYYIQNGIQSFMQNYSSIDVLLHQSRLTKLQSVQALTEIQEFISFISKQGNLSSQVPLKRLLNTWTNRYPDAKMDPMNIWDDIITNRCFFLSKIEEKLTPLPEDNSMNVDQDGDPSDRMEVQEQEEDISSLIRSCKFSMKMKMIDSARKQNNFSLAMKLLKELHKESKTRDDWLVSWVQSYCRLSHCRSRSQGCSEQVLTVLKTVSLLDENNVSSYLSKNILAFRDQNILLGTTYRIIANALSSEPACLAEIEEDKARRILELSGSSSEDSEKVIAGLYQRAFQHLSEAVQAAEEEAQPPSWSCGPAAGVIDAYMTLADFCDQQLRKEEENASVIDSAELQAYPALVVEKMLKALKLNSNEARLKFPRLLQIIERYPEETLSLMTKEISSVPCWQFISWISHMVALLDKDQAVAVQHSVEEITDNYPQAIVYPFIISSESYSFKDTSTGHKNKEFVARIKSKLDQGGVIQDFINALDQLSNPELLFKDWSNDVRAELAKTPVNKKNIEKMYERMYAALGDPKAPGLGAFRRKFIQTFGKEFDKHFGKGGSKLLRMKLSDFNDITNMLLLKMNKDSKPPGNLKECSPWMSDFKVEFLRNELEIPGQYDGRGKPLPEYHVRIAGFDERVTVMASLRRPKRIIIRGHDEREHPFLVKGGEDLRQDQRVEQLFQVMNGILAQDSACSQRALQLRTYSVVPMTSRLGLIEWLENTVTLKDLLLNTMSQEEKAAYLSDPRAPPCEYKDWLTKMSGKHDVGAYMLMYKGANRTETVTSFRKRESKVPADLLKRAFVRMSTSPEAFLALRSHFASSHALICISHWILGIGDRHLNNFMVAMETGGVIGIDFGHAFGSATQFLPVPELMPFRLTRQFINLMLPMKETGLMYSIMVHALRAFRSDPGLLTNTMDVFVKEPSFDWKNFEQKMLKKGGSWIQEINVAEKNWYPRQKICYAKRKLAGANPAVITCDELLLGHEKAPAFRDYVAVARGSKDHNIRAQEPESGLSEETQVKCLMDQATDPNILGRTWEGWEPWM

Consider `COc1cc([C@@H]2c3cc4c(cc3[C@@H](O[C@@H]3O[C@@H]5CO[C@@H](C)O[C@H]5[C@H](O)[C@H]3O)[C@H]3COC(=O)[C@H]23)OCO4)cc(OC)c1O` [ETOPOSIDE], for which the LD90 was 0.6 µmol/L in [1] and 1.8 µmol/L in [2]. In addition, in data set [3], the selectivity ratio came out at 3. Also, the Activity in the data set with SW-620 [4] was found to be 22; in the data set with SW-620 [5], 39%; with SW-620 [6], 5.3%; with SW-620 [7], 83%. The result with SW-620 [8] was Active.

Turning to `COc1cc([C@@H]2c3cc4c(cc3[C@@H](O[C@@H]3O[C@@H]5CO[C@@H](C)O[C@H]5[C@H](O)[C@H]3O)[C@H]3COC(=O)[C@H]23)OCO4)cc(OC)c1OP(=O)(O)O` [ETOPOSIDE PHOSPHATE], the Activity in data set [9] was 6%. In addition, the Time in the data set on SW-620 [10] stood at 2.7 days.

In the case of `CC(=O)c1ccc(N2CCOCC2)cc1O`, the fold change (FC) in data set [11] was 4; in data set [12], 15.

Turning to `O=c1cc(-c2cccc3c2Sc2ccccc2S3)oc(N2CCOCC2)c1` [KU-55933], the “fold change (FC)” value in data set [13] is 2; in data set [14], 6; in data set [15], 6.

Consider `COc1cccc2c1C(=O)c1c(O)c3c(c(O)c1C2=O)C[C@@](O)(C(=O)CO)C[C@@H]3O[C@H]1C[C@H](N)[C@H](O)[C@H](C)O1` [DOXORUBICIN], for which, in the data set on SW-620 [16], the Activity came to 158%. In addition, the outcome in the data set with SW-620 [17] was Active.

In the case of `O=c1cc(N2CCOCC2)oc2c(-c3ccccc3)cccc12`, in data set [18], the Ratio was 1.9.

Take `COC[C@H]1OC(=O)c2coc3c2[C@@]1(C)C1=C(C3=O)[C@@H]2CCC(=O)[C@@]2(C)C[C@H]1OC(C)=O`: the Ratio in data set [18] amounted to 2.8.

For the origin of these results see ChEMBL document CHEMBL5661969, “Preclinical evaluation of a potent novel DNA-dependent protein kinase inhibitor NU7441” (Cancer Res, 2006).
